# VIM-2 inh: inhibitors of Pseudomonas aeruginosa VIM-2 metallo-beta-lactamase | purified VIM-2, nitrocefin hydrolysis, epi-absorbance fluorescence | 290,000 tested, 0.89% active | inhibition, % at 5.6 µM;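 active = inhibition above the mean of all tested compounds plus 3 SD, cutoff set per screening run, cut at about 7.5% in these data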;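 note: red hydrolysis product quenches plate fluorescence so inhibitors raise well fluorescence; 0% = enzyme with DMSO and 100% = DMSO without enzyme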
# FID counter: counter-screen for HCV NS3 helicase inhibitors: DNA intercalator displacement; 290,000 tested, 0.17% active; DNA fluorescent intercalator displacement, fluorescence; inhibition, % at 7.9 µM; AID 1845; in the data active = inhibition above about 37%;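 note: 0% = vehicle and 100% = reference compound; higher means more ethidium bromide displaced from hairpin DNA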
# NS3 helicase inh: blocks Hepatitis C virus NS3 helicase unwinding. inhibition, % at 10.9 µM. 290,000 tested, 0.56% active. NS3 helicase DNA unwinding, Cy5 molecular beacon fluorescence;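 active = inhibition above the mean of all tested compounds plus 3 SD, set per campaign, cut at about 35% in these data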;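 note: 0% = DMSO wells and 100% = thioflavine S control wells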
#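 Measured by: Cy5 fluorescence, 0 and 60 min reads / Assay system: NS3 helicase fragment of HCV / Control set: low DMSO, high thioflavine S at 110 µM / Times: 1 h reaction at 25 °C, ATP-initiated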
# IMP-1 inh: blocks Pseudomonas aeruginosa IMP-1 metallo-beta-lactamase; 290,000 tested, 0.45% active; inhibition, % at 5.6 µM; purified IMP-1, nitrocefin hydrolysis, epi-absorbance fluorescence;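 active = inhibition above the mean plus 3 SD of all compounds in the same screening run, cut at about 4.5% in these data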;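 note: 0% = IMP-1 with DMSO and 100% = DMSO wells lacking enzyme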
#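 Assay system: purified recombinant IMP-1 beta-lactamase. Input: IMP-1 0.2 nM before substrate addition. Buffer or medium: Zinc- and detergent-supplemented HEPES buffer, pH 7.1. Schedule: 25 °C, 15 min preincubation, 25 min reaction. Signal: Epi-absorbance fluorescence, 480 nm excitation, 530 nm emission. Evaluation: percent inhibition from optical density relative to buffer-blank wells.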
# * = called active by the depositor. A selection: hits, their analogues and other compounds. The true share with any hit is near 1.9%.
SMILES,VIM-2 inh,FID counter,NS3 helicase inh,IMP-1 inh
CCOC(=O)c1sc2nc(C)nc(NCc3ccc(F)cc3)c2c1C,1,-19,-9,-2
CCC(=O)N1N=C(c2c(-c3ccccc3)c3cc(Cl)ccc3[nH]c2=O)CC1c1ccco1 (configuration not stated),-3,-22,3,-2
O=C(NCC1CCCO1)C1CCCN(S(=O)(=O)c2cccc(C(F)(F)F)c2)C1 (configuration not stated),1,-19,24,4.6*
COC(=O)C1=C(C)N(C)C(=S)NC1c1ccc(OC)cc1OC (configuration not stated),-2,-3,-4,-3
Cn1c(N)nc2nc(CCc3ccccc3)c(=O)[nH]c2c1=O,-1,-6,28,5.2*
O=C(O)CCCn1cc(NC(=O)COc2ccc([N+](=O)[O-])cc2)cn1,0,-2,6,-2
O=C(CS(=O)(=O)c1ccc(Cl)cc1)NCc1ccccc1,-2,-8,4,-4
COC(=O)c1ccccc1NC(=O)CCS(=O)(=O)c1ccc(Br)cc1,-2,-26,9,35*
COc1ccc(C(=O)c2ccc(CC(=O)O)s2)cc1,0,-3,-8,-2
Cc1cc(NC(=O)c2ccc3[nH]c(C)c(C)c3c2)ccn1,-2,37*,-13,-4
COC(=O)c1cccc(Nc2c3c(nc4ccccc24)CCC3)c1,8.1*,-1,-6,-3
C/C(O)=c1/c(=O)nc2cccc3c2=c1c1ccccc1c3=O,10*,9,36,4
COC(=O)c1ccc(-n2nc(C(F)(F)F)c3c2-c2ccoc2CC3)cc1,0,-2,13,-2
Cc1cc(C)n(S(=O)(=O)c2ccc(C)c(C)c2)n1,-2,2,13,-6
C=CCC(CC(O)COCCC)C(=O)NNC(=S)Nc1ccccc1 (configuration not stated),-3,-6,1,-5
CCN(CC)c1ccc(/C=C(\C#N)c2ccccn2)cc1,-2,-8,-15,-3
O=[N+]([O-])c1c(Nc2ccccc2O)ccc2nonc12,0,3,14,-3
Cn1cc(CN2CCC(CO)CC2)c(-c2ccc(Oc3ccccc3)cc2)n1,-1,10,-13,-1
CCN(c1ccccc1)S(=O)(=O)c1ccc(C(=O)N(CCCN(C)C)c2nc3c(C)cccc3s2)cc1,-1,37*,-40,-3
O=C(CC(CC(=O)c1ccc(Cl)cc1)c1ccccc1C(=O)O)c1ccc(Cl)cc1,12*,-22,30,-3
COc1cccc(C(c2nnnn2CC2CCCO2)N2CCN(C(=O)c3ccco3)CC2)c1OC (configuration not stated),0,-24,-7,0
COc1ccc(CCNC(=O)CSc2nc(C)nc3sccc23)cc1OC,-1,-11,-3,-3
Cc1ccc2nc(Cl)c3cc(C(=O)N(CCN(C)C)Cc4ccco4)sc3c2c1,8.3*,10,-81,2
Cc1cc(C)cc(COc2ccc3c(C)c(CC(=O)O)c(=O)oc3c2C)c1,0,-11,-8,1
Cc1cc(-c2n[nH]c(=S)n2CC(C)C)cs1,8.6*,-7,8,-5
SMILES,VIM-2 inh,FID counter,NS3 helicase inh,IMP-1 inh
CN1CCN(C(=O)CCN2C(=O)/C(=C/c3cccc(Br)c3)SC2=S)CC1,1,12,-38,5.5*
CN(C)/C=C1/C=C(c2ccccc2)OC1=O,0,0,5,-8
Cc1ccc(/C=C2/SC(=S)N(CCCC(=O)Nc3cc([N+](=O)[O-])ccc3O)C2=O)cc1,-2,-2,-7,-2
CCOc1ccc(Nc2cc(C)nc3nc(C)nn23)cc1,8.4*,-2,11,1
COc1ccc(-c2cc(C3CC3)nc(N)c2C#N)cc1,8.8*,-13,-12,-1
Cc1c(OC(C)C(=O)O)ccc2c3c(c(=O)oc12)CCCC3 (configuration not stated),-2,-13,1,0
CCOC(=O)c1c(NC(=O)C2COc3ccccc3O2)sc2c1CC(C)(C)NC2(C)C (configuration not stated),1,43*,-77,0
O=C(O)c1cc([N+](=O)[O-])ccc1NCCc1ccccc1,1,-22,17,-1
CC1CCN(Cc2cc(=O)oc3cc4c(cc23)CCCC4)CC1,-1,-14,5,0
N=c1c(S(=O)(=O)c2ccccc2)cc2c(=O)n3ccccc3nc2n1CCCN1CCOCC1,9.2*,-5,3,-1
Cn1c(C(=O)NCCCN2CCc3ccccc3C2)cc2c(=O)n(C)c3ccccc3c21,9.8*,15,-44,-3
C=CC[n+]1c(/C=C/c2ccc(OC(C)=O)c(OC)c2)ccc2ccccc21,0,11,-51,-1
COc1ccccc1-c1n[nH]c(=S)n1N,1,-4,10,-3
COc1ccc(-c2cc(C(F)(F)F)n3ncc(C(=O)NCc4ccco4)c3n2)cc1,8.2*,-18,18,-4
COC(=O)c1ccc(NC(=O)c2ccc(NC(=O)c3ccco3)cc2)cc1,2,-13,-18,4.7*
CC(=O)c1ccc(N2CCN(C(=O)c3cc4c(C)nc5ccccc5c4o3)CC2)cc1,0,-32,-10,-1
CC(=O)c1ccc(NC(=O)c2ccc(NC(=O)c3ccco3)cc2)cc1,3,-7,-15,19*
O=C(Nc1cccc(-c2ccc(F)cc2)c1)C1CCCN(Cc2cccnc2)C1 (configuration not stated),1,22,-9,0
CC(Oc1ccc(Cl)cc1Cl)C(=O)NCCN1CCOCC1 (configuration not stated),-4,-4,-12,0
Cc1c(OCC(=O)NCC(O)c2ccccc2)ccc2c3c(c(=O)oc12)CCCC3 (configuration not stated),9.3*,-35,-6,-3
N=c1c(C(=O)NCCN2CCOCC2)cc2c(=O)n3ccccc3nc2n1CCCN1CCOCC1,6,76*,12,-1
Cc1ccc(CN2CCN(Cc3cc4ccccc4o3)CC2CCO)cc1 (configuration not stated),0,2,-28,1
O=C(OCCN1CCOCC1)c1ccccc1,1,2,-4,2
Cc1c(OCc2nn[nH]n2)ccc2c3c(c(=O)oc12)CCCC3,7.8*,-25,14,-4
CN(C)CCCNc1nc(-c2ccccc2)nc2ccccc12,3,58*,14,-6
O=C(c1cnn2c(C(F)(F)F)cc(-c3cccs3)nc12)N1CCN(C(c2ccccc2)c2ccccc2)CC1,-3,-1,-4,-4
CCOC(=O)c1cc2c(=O)n3cccc(C)c3nc2n(CCCOC)c1=NC(=O)c1cccnc1,10*,-19,4,-3
O=C(O)C1Nc2c(Cl)cc(Cl)c(Cl)c2C2C=CCC12 (configuration not stated),3,-9,57*,3
Cc1cc(C)c2cccc(N)c2n1,-4,7,16,-5
